Experimental data reported in PubChem BioAssay.
Activity calls are given as the source filed them.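 How the source made its calls, unless noted: active means viability at or below 30% in both replicate assays; inconclusive means viability at or below 30% in just one of the two assays; inactive means the rest.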

Assays:
[1] = Her2 expression decrease, cell viability multiplex – SKBR3 breast tumor cells, AlphaScreen, ATP viability, primary screen (AID 461;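 active means Her2 level under about 52% in both replicate screens, with viability over 70% of control, limit read from the data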;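 on Her2 level: lower value means less Her2 protein in the cells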;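 on viability: percent of carrier control wells set as 100% viability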); details: SKBR3 Her2 protein level, 18-24 h, measured here: SKBR3 viability, ATP luminescence, at 10 µM
[2] = biological target: Receptor tyrosine-protein kinase erbB-2 (Homo sapiens) (UniProt P04626); assay: as above; details: 18-24 h, at 10 µM, stronger effect = lower value
[3] = reduced viability of SK-BR-3 breast cancer cells – cell-based, 24 h, human, pilot screen (AID 572;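 active means viability at or below 10% of carrier control in both of two separate runs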;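 further: compound exposure lasted between 18 and 24 h rather than exactly 24 h; 100% = carrier-treated control wells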); details: SK-BR-3 viability, CellTiter-Glo luminescence, at 10 µM, stronger effect = lower value
[4] = HUVEC growth inhibition – cell-based, human, primary screen (AID 575); details: HUVEC proliferation, CellTiter-Glo luminescence, 72 h; at 10 µM; stronger effect = lower value;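 further: 100% = median of untreated cell wells with 0.1% DMSO on each plate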
How it was run: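 Test system – primary HUVEC, no more than 12 passages · Dosing – one dose, 10 µM final, 0.1% DMSO · Times – 72 h treatment at 37 °C · Measured by – ATP-based CellTiter-Glo luminescent read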

[5] = H69AR cell proliferation blockers – human, duplicate replicates, primary screen (AID 580;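 active means viability at or under a set limit in both replicates, limit being median viability minus 3 SD, cut at about 48% in these data, passing the limit was not always enough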;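 further: 100% = mean luminescence of untreated wells and 0% = no signal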); details: H69AR lung tumor cells viability, ATP luminescence, 72 h; at 10 µM; stronger effect = lower value
[6] = MRP1 drug-resistance reversers in H69AR cells – cell-based, doxorubicin co-treatment, pilot screen (AID 601;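 active means viability loss from added drug above about 55%, and viability with drug at most 40%, in both replicates, limit read from the data, passing the limit was not always enough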); details: CellTiter-Glo, 72 h, at 10 µM; for differential viability (reversal): stronger effect = higher value
[7] = yeast transport mutant growth inhibition pilot in 384-well plates, post-Golgi transport modulator project (AID 636; in the data active means inhibition above about 31%); details: absorbance 615 nm, about 18 h, stronger effect = higher value
[8] = growth suppression of yeast trafficking mutant, preliminary HTS, modulators of trafficking downstream of Golgi apparatus project, 1536-format plate, OD 615 nm (AID 637; in the data active means inhibition above about 30%); details: yeast transport mutant growth, absorbance 615 nm, 18 h; stronger effect = higher value
[9] = H69AR cells + 2 uM doxorubicin, measured here: viability with 2 uM doxorubicin, stronger effect = lower value
[10] = H69AR cells, compound alone cytotoxicity

Receptor tyrosine-protein kinase erbB-2 (Homo sapiens), sequence (P04626 whole entry, looked up): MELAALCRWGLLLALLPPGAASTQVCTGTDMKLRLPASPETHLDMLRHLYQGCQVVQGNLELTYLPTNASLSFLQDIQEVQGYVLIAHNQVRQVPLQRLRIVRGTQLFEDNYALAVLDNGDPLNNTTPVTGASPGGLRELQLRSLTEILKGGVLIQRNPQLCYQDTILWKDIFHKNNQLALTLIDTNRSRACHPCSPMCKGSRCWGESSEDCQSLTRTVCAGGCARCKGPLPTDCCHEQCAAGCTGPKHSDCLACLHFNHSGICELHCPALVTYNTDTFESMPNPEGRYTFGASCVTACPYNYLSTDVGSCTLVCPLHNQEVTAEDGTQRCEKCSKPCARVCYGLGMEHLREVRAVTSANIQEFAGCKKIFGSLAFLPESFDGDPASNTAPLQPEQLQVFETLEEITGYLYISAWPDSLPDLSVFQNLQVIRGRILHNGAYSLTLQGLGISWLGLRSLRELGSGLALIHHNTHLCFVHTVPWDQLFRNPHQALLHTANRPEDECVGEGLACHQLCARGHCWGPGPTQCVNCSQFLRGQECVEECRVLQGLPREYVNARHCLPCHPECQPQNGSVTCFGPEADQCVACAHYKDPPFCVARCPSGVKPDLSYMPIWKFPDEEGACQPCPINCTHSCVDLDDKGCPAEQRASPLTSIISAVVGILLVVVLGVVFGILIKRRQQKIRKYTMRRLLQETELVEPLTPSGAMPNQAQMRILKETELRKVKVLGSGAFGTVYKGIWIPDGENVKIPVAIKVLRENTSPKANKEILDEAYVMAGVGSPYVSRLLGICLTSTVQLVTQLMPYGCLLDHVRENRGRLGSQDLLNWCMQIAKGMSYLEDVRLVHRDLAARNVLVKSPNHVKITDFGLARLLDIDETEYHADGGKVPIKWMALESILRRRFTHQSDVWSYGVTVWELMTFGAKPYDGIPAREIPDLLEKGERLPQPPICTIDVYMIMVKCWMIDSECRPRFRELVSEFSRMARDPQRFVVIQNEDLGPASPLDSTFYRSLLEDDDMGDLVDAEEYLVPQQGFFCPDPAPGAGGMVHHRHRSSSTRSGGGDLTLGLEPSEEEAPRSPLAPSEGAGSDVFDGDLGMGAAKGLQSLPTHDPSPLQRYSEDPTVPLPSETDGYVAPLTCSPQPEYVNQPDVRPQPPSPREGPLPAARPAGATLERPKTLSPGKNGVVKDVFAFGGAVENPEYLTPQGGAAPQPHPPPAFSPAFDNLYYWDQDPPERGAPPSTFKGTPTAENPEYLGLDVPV

SMILES	viability [1] [%]	Her2 level [2]	viability [3]	viability [4]	viability [5]	differential viability (reversal) ([6]; H69AR cells + 2 uM doxorubicin)	viability [6, 9] [%]	viability [6, 10] [%]	inhibition [7]	inhibition [8]
CCn1ncc(Cl)c1C(=O)Nc1ccncc1	114	94.5% (inactive)	114% (inactive)	97.5% (inactive)	98.6% (inactive)	14.8% (inactive)	83.7	98.6	-4.4% (inactive)	-1.97% (inactive)
Cc1cc(C)cc(NC(=O)N2CCC(c3nc4ccccc4o3)CC2)c1	90.5	99% (inactive)	90.5% (inactive)	88.9% (inactive)	94.9% (inactive)	1.69% (inactive)	93.2	94.9	-4.8% (inactive)	1.8% (inactive)
CC(C)(C)n1ncc2c(=O)n(CC(=O)NCCc3ccccc3)cnc21	88	108% (inactive)	88% (inactive)	107% (inactive)	90.9% (inactive)	-4.92% (inactive)	95.8	90.9	0.92% (inactive)	-6.13% (inactive)
CCn1nc(C(=O)OCC(=O)c2cc(C)n(Cc3cccs3)c2C)c2ccccc2c1=O	93.5	93% (inactive)	93.5% (inactive)	84.1% (inactive)	83.6% (inactive)	-9.39% (inactive)	93	83.6	-3.2% (inactive)	26.6% (inactive)
Cc1nnc(SCc2cc(=O)[nH]c(N3CCCCC3)n2)s1	94	86.5% (inactive)	94% (inactive)	107% (inactive)	94.1% (inactive)	2.25% (inactive)	91.9	94.1	-7.3% (inactive)	-2.86% (inactive)
CCOc1cc(C(=O)NCc2ccncc2)cc(OCC)c1OCC	117	92% (inactive)	117% (inactive)	94.4% (inactive)	90.7% (inactive)	2.97% (inactive)	87.7	90.7	-6.27% (inactive)	-4.76% (inactive)
CCOC(=O)Nc1c(C(=O)OC)[nH]c2cccc(OC)c12	76	112% (inactive)	76% (inactive)	106% (inactive)	104% (inactive)	13% (inactive)	91	104	3.03% (inactive)	9.52% (inactive)
O=C(NCCc1ccccn1)c1ccc(COc2ccccc2)o1	80	100% (inactive)	80% (inactive)	103% (inactive)	102% (inactive)	6.97% (inactive)	95.3	102	-2.99% (inactive)	0.33% (inactive)
CC(C)(C)n1nnnc1CN1CCN(C2CCCC2)CC1	84	84% (inactive)	84% (inactive)	101% (inactive)	104% (inactive)	3.04% (inactive)	101	104	-7.7% (inactive)	-2.3% (inactive)
C=CCn1c(SCC2=C(C(=O)OCC)C(C)NC(=O)N2)nnc1C1CCCCC1 (stereo not given)	100	105% (inactive)	100% (inactive)	83.6% (inactive)	91.5% (inactive)	-4.74% (inactive)	96.2	91.5	-5.06% (inactive)	-0.98% (inactive)
O=C(CSc1nnnn1C1CCCCC1)N1CCc2ccccc21	91	82.5% (inactive)	91% (inactive)	60.9% (inactive)	87.1% (inactive)	-3.15% (inactive)	90.2	87.1	-3.87% (inactive)	-2.79% (inactive)
CC1CN(C(=O)c2cc3cc(Cl)cc(Cl)c3oc2=O)CC(C)O1 (stereo not given)	83.5	102% (inactive)	83.5% (inactive)	96.8% (inactive)	92.4% (inactive)	4.73% (inactive)	87.7	92.4	-3.47% (inactive)	23.8% (inactive)
Cc1nc2ccccc2c2oc(C(=O)NCc3ccccn3)cc12	81	88% (inactive)	81% (inactive)	81.4% (inactive)	96.8% (inactive)	2.25% (inactive)	94.6	96.8	-1.73% (inactive)	-2.3% (inactive)
COc1cc(C(=O)Nc2ccc3c(c2)C(=O)N(CCC(=O)O)C3=O)cc(OC)c1OC	97.5	83% (inactive)	97.5% (inactive)	98% (inactive)	106% (inactive)	5.66% (inactive)	100	106	-3.42% (inactive)	-2.86% (inactive)
CCN(c1c(C)n(C)n(-c2ccccc2)c1=O)S(C)(=O)=O	98.5	79.5% (inactive)	98.5% (inactive)	102% (inactive)	95.6% (inactive)	6.92% (inactive)	88.7	95.6	-6.76% (inactive)	4.29% (inactive)
CSc1nc(C)cc(OCC(=O)N2CCOCC2)n1	130	112% (inactive)	130% (inactive)	99.2% (inactive)	92.7% (inactive)	2.54% (inactive)	90.2	92.7	-4.81% (inactive)	5% (inactive)

SMILES	viability [1] [%]	Her2 level [2]	viability [3]	viability [4]	viability [5]	differential viability (reversal) ([6]; H69AR cells + 2 uM doxorubicin)	viability [6, 9] [%]	viability [6, 10] [%]	inhibition [7]	inhibition [8]
CC(=O)NC(Cc1ccccc1)C(=O)NC1CCN(C(=O)c2cnccn2)CC1 (stereo not given)	122	88% (inactive)	122% (inactive)	104% (inactive)	96.2% (inactive)	1.21% (inactive)	95	96.2	-4.86% (inactive)	8.52% (inactive)
CC(C)(C)NC(=O)Nc1ccccc1C(N)=O	110	108% (inactive)	110% (inactive)	103% (inactive)	110% (inactive)	7.05% (inactive)	103	110	-2.27% (inactive)	-5% (inactive)
O=C(c1ccc(Cl)cc1)N(Cc1cccs1)C1CCS(=O)(=O)C1 (stereo not given)	100	138% (inactive)	100% (inactive)	117% (inactive)	89.2% (inactive)	-8.41% (inactive)	97.6	89.2	-3.29% (inactive)	7.7% (inactive)
COc1ccccc1N1CCN(C(=O)c2oc3cc(C)c(C)cc3c2C)CC1	117	104% (inactive)	117% (inactive)	82.4% (inactive)	92.7% (inactive)	-2.22% (inactive)	94.9	92.7	-1.18% (inactive)	-2.62% (inactive)
CCOCC(=O)Nc1sc2c(c1C(=O)OCC)CCCC2	89	89.5% (inactive)	89% (inactive)	54% (inactive)	90.5% (inactive)	-4.83% (inactive)	95.3	90.5	0.13% (inactive)	1.64% (inactive)
O=C(Nc1cccc(C(F)(F)F)c1)c1cccnc1N1CCCC1	99	102% (inactive)	99% (inactive)	102% (inactive)	95% (inactive)	-6.8% (inactive)	102	95	-2% (inactive)	-1.29% (inactive)
CCn1c(=S)sc2nc(C)sc21	94	100% (inactive)	94% (inactive)	96.6% (inactive)	93.7% (inactive)	3.59% (inactive)	90.1	93.7	-4.27% (inactive)	1.94% (inactive)
O=C(NCc1cccs1)c1cc2c(s1)-c1ccccc1OC2	96	91.5% (inactive)	96% (inactive)	76.8% (inactive)	94.8% (inactive)	5.04% (inactive)	89.7	94.8	-5.2% (inactive)	3.77% (inactive)
Cc1cccc2c1N(CC(=O)OC(C)C)C(=O)C2=O	76.5	103% (inactive)	76.5% (inactive)	95% (inactive)	75.2% (inactive)	-3.31% (inactive)	78.5	75.2	1.67% (inactive)	6.67% (inactive)
Nc1nonc1-c1noc(CCCCCN2C(=O)c3ccccc3C2=O)n1	102	102% (inactive)	102% (inactive)	108% (inactive)	105% (inactive)	7.63% (inactive)	97.6	105	-4.4% (inactive)	-6.61% (inactive)
COc1cc2c(cc1OC)-c1cc(OCc3cccnc3)nc(=O)n1CC2	92	106% (inactive)	92% (inactive)	99.7% (inactive)	92.9% (inactive)	2.05% (inactive)	90.8	92.9	-3.73% (inactive)	9.19% (inactive)
O=C(NCc1cccnc1)c1ccc2c(c1)OCO2	74	102% (inactive)	74% (inactive)	105% (inactive)	89.7% (inactive)	-16.9% (inactive)	107	89.7	-1.35% (inactive)	-9.18% (inactive)
NC(=O)c1c(NC(=O)CN2CCCC2)sc2c1CCCC2	104	114% (inactive)	104% (inactive)	95.9% (inactive)	91.3% (inactive)	4.73% (inactive)	86.6	91.3	-0.8% (inactive)	-5.57% (inactive)
CCc1nnc(NC(=O)CSc2nnc3scc(-c4ccc(C)cc4)n23)s1	100	95.5% (inactive)	100% (inactive)	108% (inactive)	96.6% (inactive)	-0.05% (inactive)	96.7	96.6	-3.15% (inactive)	-1.27% (inactive)
CCCC(C)C(=O)Nc1ccc(C(N)=O)cc1 (stereo not given)	95	93.5% (inactive)	95% (inactive)	96% (inactive)	93.1% (inactive)	7.36% (inactive)	85.7	93.1	-5.81% (inactive)	-1.33% (inactive)
Cn1c(=O)c2c(-c3ccccc3)n(CCCN3CCOCC3)cc2n(C)c1=O	77.5	98.5% (inactive)	77.5% (inactive)	69.7% (inactive)	82.2% (inactive)	10.4% (inactive)	71.9	82.2	2.21% (inactive)	-4.29% (inactive)
